According to ChEMBL document CHEMBL4422696, “Fusicoccane Diterpenes from Hypoestes forsskaolii as Heat Shock Protein 90 (Hsp90) Modulators” (J Nat Prod, 2019):
Activity calls are given as the source filed them. The rule behind the calls is not given here.

Assays:
[1] = target: T1, Heat shock protein HSP 90-alpha (Homo sapiens, UniProt P07900); experiment: Binding affinity to recombinant human HSP90 alpha by Surface plasmon resonance analysis
[2] = test system: HeLa; experiment: Antiproliferative activity against human HeLa cells after 48 hrs by MTT assay; type: functional, cell-based
Procedure, shortened: (§1)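 Cells grown in DMEM (HeLa) or RPMI 1640 (Jurkat) with 10% FBS at 37 °C and 5% CO2. Seeded at 1 × 10^4 cells/well the day before, then exposed 48 h to 10−150 μM compound (final DMSO ≤0.15% v/v), with vehicle and etoposide controls. MTT read at 550 nm; IC50 from dose–response curves versus controls; mean ± SD, ≥3 experiments in duplicate.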

[3] = test system: Jurkat; experiment: Antiproliferative activity against human Jurkat cells after 48 hrs by MTT assay; type: functional, cell-based; procedure, shortened: as §1
[4] = test system: PBMC; experiment: Cytotoxicity against human PBMC up to 100 uM after 48 hrs by trypan blue exclusion assay; type: cell-based
[5] = test system: HeLa; experiment: Cell cycle arrest in human HeLa cells assessed as accumulation at G2/M phase at 10 to 20 uM after 48 hrs by propidium iodide staining based flow cytometry; type: functional
Procedure, shortened: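 HeLa cells in DMEM with 10% FBS at 37 °C, 5% CO2, exposed to 10 or 20 μM for 48 h, DMSO vehicle (final ≤0.15%). Permeabilized cells stained with propidium iodide and analyzed by flow cytometry, 5000 events per sample. Percentages in hypodiploid, G0/G1, S and G2/M are given minus control values. Mean ± SD of three experiments run in duplicate.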

[6] = target: T1, Heat shock protein HSP 90-alpha; experiment: Inhibition of HSP90 alpha in human HeLa cells assessed as effect on CDC2/p34 phosphorylation at Thr161 residue at 10 uM after 48 hrs by Western blot analysis relative to GAPDH (reference value: 1); type: cell-based
[7] = target: T1, Heat shock protein HSP 90-alpha; experiment: Inhibition of HSP90 alpha in human HeLa cells assessed as effect on CDC2/p34 phosphorylation at Thr161 residue at 20 uM after 48 hrs by Western blot analysis relative to GAPDH (reference value: 1); type: cell-based
[8] = test system: HeLa; experiment: Effect on total Cdc2 expression in human HeLa cells at 10 uM after 48 hrs by Western blot analysis relative to GAPDH (reference value: 1); type: ADME, cell-based
[9] = test system: HeLa; experiment: Effect on total Cdc2 expression in human HeLa cells at 20 uM after 48 hrs by Western blot analysis relative to GAPDH (reference value: 1); type: ADME, cell-based
[10] = target: T1, Heat shock protein HSP 90-alpha; experiment: Inhibition of HSP90 alpha in human HeLa cells assessed as effect on HSP90 expression at 10 uM after 48 hrs by Western blot analysis relative to alpha-tubulin (reference value: 1); type: cell-based
[11] = target: T1, Heat shock protein HSP 90-alpha; experiment: Inhibition of HSP90 alpha in human HeLa cells assessed as effect on HSP90 expression at 20 uM after 48 hrs by Western blot analysis relative to alpha-tubulin (reference value: 1); type: cell-based
[12] = target: T1, Heat shock protein HSP 90-alpha; experiment: Inhibition of HSP90 alpha in human HeLa cells assessed as effect on HSP70 expression at 10 uM after 48 hrs by Western blot analysis relative to alpha-tubulin (reference value: 1); type: cell-based
[13] = target: T1, Heat shock protein HSP 90-alpha; experiment: Inhibition of HSP90 alpha in human HeLa cells assessed as effect on HSP70 expression at 20 uM after 48 hrs by Western blot analysis relative to alpha-tubulin (reference value: 1); type: cell-based
[14] = target: T1, Heat shock protein HSP 90-alpha; experiment: Inhibition of HSP90 alpha in human HeLa cells assessed as effect on EGFR expression at 10 uM after 48 hrs by Western blot analysis relative to GAPDH (reference value: 1); type: cell-based
[15] = target: T1, Heat shock protein HSP 90-alpha; experiment: Inhibition of HSP90 alpha in human HeLa cells assessed as effect on EGFR expression at 20 uM after 48 hrs by Western blot analysis relative to GAPDH (reference value: 1); type: cell-based
[16] = target: T1, Heat shock protein HSP 90-alpha; experiment: Inhibition of HSP90 alpha in human HeLa cells assessed as effect on AKT phosphorylation at 10 uM after 48 hrs by Western blot analysis relative to GAPDH (reference value: 1); type: cell-based
[17] = test system: HeLa; experiment: Effect on total AKT expression in human HeLa cells at 10 uM after 48 hrs by Western blot analysis relative to GAPDH (reference value: 1); type: ADME, cell-based
[18] = test system: HeLa; experiment: Effect on total AKT expression in human HeLa cells at 20 uM after 48 hrs by Western blot analysis relative to GAPDH (reference value: 1); type: ADME, cell-based
[19] = target: T1, Heat shock protein HSP 90-alpha; experiment: Inhibition of HSP90 alpha in human HeLa cells assessed as effect on Cyclin A expression at 10 uM after 48 hrs by Western blot analysis relative to GAPDH (reference value: 1); type: cell-based
[20] = target: T1, Heat shock protein HSP 90-alpha; experiment: Inhibition of HSP90 alpha in human HeLa cells assessed as effect on Cyclin A expression at 20 uM after 48 hrs by Western blot analysis relative to GAPDH (reference value: 1); type: cell-based
[21] = target: T1, Heat shock protein HSP 90-alpha; experiment: Inhibition of HSP90 alpha in human HeLa cells assessed as effect on ERK1 phosphorylation at 10 uM after 48 hrs by Western blot analysis relative to GAPDH (reference value: 1); type: cell-based
[22] = target: T1, Heat shock protein HSP 90-alpha; experiment: Inhibition of HSP90 alpha in human HeLa cells assessed as effect on ERK1 phosphorylation at 20 uM after 48 hrs by Western blot analysis relative to GAPDH (reference value: 1); type: cell-based
[23] = test system: HeLa; experiment: Effect on total ERK1 expression in human HeLa cells at 10 uM after 48 hrs by Western blot analysis relative to GAPDH (reference value: 1); type: ADME, cell-based
[24] = test system: HeLa; experiment: Effect on total ERK1 expression in human HeLa cells at 20 uM after 48 hrs by Western blot analysis relative to GAPDH (reference value: 1); type: ADME, cell-based

CC1=C2C[C@]3(C)C(=O)C=C(C(C)C)[C@H]3C/C=C(/C)[C@@H]2CC1=O
Kd ([1]; read-out: Kd): 1.74 µM
IC50 [2]: > 20 µM
IC50 [3]: > 20 µM

CC1=C2C[C@]3(C)C(=O)C=C(C(C)C)[C@H]3C[C@H]3O[C@@]3(C)[C@@H]2CC1=O
Kd [1]: Not Active
IC50 [2]: > 20 µM
IC50 [3]: > 20 µM

C=C1CC[C@@H]2[C@H]1C[C@]1(C)CC[C@@H](C(C)C)[C@H]1C[C@H]1O[C@@]21C
Kd ([1]; read-out: Kd): 0.13 µM
IC50 [2]: > 20 µM
IC50 [3]: > 20 µM

CC1=C2C[C@@]3(C)O[C@@](C)([C@@H]2CC1=O)[C@H]1CC(=O)[C@@](C(C)C)(CC3=O)O1
Kd ([1]; read-out: Kd): 0.12 µM
IC50 [2]: > 20 µM
IC50 [3]: > 20 µM

CC1=C2C[C@]3(C)C(=O)C[C@@H](C(C)C)[C@H]3C/C=C(/C)[C@@H]2CC1=O [HYPOESTENONE]
Kd ([1]; read-out: Kd): 1 µM
IC50 [2]: > 20 µM
IC50 [3]: > 20 µM

C/C1=C/C[C@@H]2[C@H](C(C)C)CC(=O)[C@@]2(C)/C=C2/C(C)CCC12 (stereo partly specified)
Kd ([1]; read-out: Kd): 0.0205 µM
IC50 [2]: > 20 µM
IC50 [3]: > 20 µM

CC1=C2C[C@]3(C)CC[C@@H](C(C)C)[C@H]3C/C=C(/C)[C@@H]2CC1=O
Kd ([1]; read-out: Kd): 0.028 µM
IC50 [2]: > 20 µM
IC50 [3]: > 20 µM

C=C1CC[C@H]2/C(C)=C\C[C@@H]3[C@H](C(C)C)CC(=O)[C@@]3(C)C[C@@H]12
Kd ([1]; read-out: Kd): 0.401 µM
IC50 [2]: > 20 µM
IC50 [3]: > 20 µM

CC1=C2C[C@]3(C)C(=O)C=C(C(C)C)C3CC(O)/C(C)=C\2CC1=O (stereo partly specified)
Kd [1]: Not Active
IC50 [2]: > 20 µM
IC50 [3]: > 20 µM

CC1=C2C[C@]3(C)C(=O)C[C@@H](C(C)C)[C@H]3C[C@H]3O[C@@]3(C)[C@@H]2CC1=O
Kd [1]: Not Active
IC50 [2]: > 20 µM
IC50 [3]: > 20 µM

CC(=O)O[C@H]1C[C@@](O)(C(C)C)[C@H]2C/C=C(/C)[C@@H]3CC(=O)C(C)=C3C[C@]12C
Kd [1]: Not Active
IC50 [2]: > 20 µM
IC50 [3]: > 20 µM

C/C1=C/C[C@@H]2[C@H](C(C)C)CC[C@@]2(C)CC23OC2(C)CC[C@@H]13 (stereo partly specified)
Kd [1]: Not Active
IC50 [2]: > 20 µM
IC50 [3]: > 20 µM

CC(C)[C@@H]1CC(=O)[C@@]2(C)/C=C3\C(CC[C@@]3(C)O)[C@]3(C)O[C@@H]3CC12 (stereo partly specified)
Kd ([1]; read-out: Kd): 0.045 µM
IC50 [2]: > 20 µM
IC50 [3]: > 20 µM

CC1=CCC23OC4(C[C@]2(C)C(=O)C=C3C(C)C)[C@H](C)C(=O)C[C@@H]14 (stereo partly specified)
Kd ([1]; read-out: Kd): 0.217 µM
IC50 [2]: > 20 µM
IC50 [3]: > 20 µM

CC1=C2C[C@]3(C)C(=O)C[C@@H](C(C)(C)O)[C@H]3C/C=C(/C)[C@@H]2CC1=O
Kd ([1]; read-out: Kd): 0.0153 µM
IC50 [2]: > 20 µM
IC50 [3]: > 20 µM
Activity [4]: Non-Toxic
Activity [5]: Active
fold change (FC) [6]: 0.2
fold change (FC) [7]: 0.1
fold change (FC) [8]: 1.8
fold change (FC) [9]: 1.5
fold change (FC) [10]: 1.4
fold change (FC) [11]: 1.3
fold change (FC) [12]: 1
fold change (FC) [13]: 0.8
fold change (FC) [14]: 1.3
fold change (FC) [15]: 1.4
fold change (FC) [16]: 0.3
fold change (FC) [17]: 1
fold change (FC) [18]: 1
fold change (FC) [19]: 1
fold change (FC) [20]: 1.2
fold change (FC) [21]: 0.5
fold change (FC) [22]: 0.3
fold change (FC) [23]: 1.2
fold change (FC) [24]: 1.2
